Screening results (PubChem)
CHRM4 agonist: agonists of human muscarinic M4 receptor (CHRM4); P08173; CHO-K1 hM4/Gqi5, Fluo-8 calcium fluorescence; vehicle 0%, full acetylcholine response 100%; activation, % at 3 µM; 360,000 tested, 0.14% active;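 active = activation above the run mean over all test wells plus 3 SD, cut at about 32% in these data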;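 note: peak over basal fluorescence ratio per well then scaled between controls; 0% = DMSO wells and 100% = acetylcholine at EC100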
Target sequence (P08173 whole entry, looked up): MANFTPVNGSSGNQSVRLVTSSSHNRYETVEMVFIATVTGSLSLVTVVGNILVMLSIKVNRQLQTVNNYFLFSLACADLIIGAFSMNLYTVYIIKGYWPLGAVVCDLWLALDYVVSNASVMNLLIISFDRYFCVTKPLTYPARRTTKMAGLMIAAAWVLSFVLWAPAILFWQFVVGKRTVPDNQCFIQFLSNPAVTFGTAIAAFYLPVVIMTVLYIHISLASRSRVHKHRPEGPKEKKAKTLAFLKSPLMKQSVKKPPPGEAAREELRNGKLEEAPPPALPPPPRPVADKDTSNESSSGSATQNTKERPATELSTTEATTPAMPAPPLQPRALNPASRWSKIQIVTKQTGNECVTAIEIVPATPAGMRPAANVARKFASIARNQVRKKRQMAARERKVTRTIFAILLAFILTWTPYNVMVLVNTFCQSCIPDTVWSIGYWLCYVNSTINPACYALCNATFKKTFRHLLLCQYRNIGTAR
M5 antag: CHRM5 antagonism in calcium assay | P08912 | CHO-hM5 cells, Fluo-8 calcium fluorescence, ACh EC80 | inhibition, % at 3 µM | 360,000 tested, 0.59% active | AID 624040;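 active = inhibition above a per-plate cutoff, the mean of that plate's test compounds plus 3 SD, cut at about 27% in these data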;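 note: 0% = acetylcholine EC80 with DMSO and 100% = DMSO without agonist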
M5 PAM: positive allosteric modulators of human muscarinic M5 receptor | activation, % at 3 µM | AID 624038 | 360,000 tested, 0.3% active | CHO-K1 hM5, Fluo-8 calcium, ACh EC20 PAM; 0% = ACh EC20, 100% = ACh EC100;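 active = activation above the run cutoff, the mean activation of all test compounds plus 3 SD, cut at about 18% in these data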
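Measured by: Fluo-8 calcium fluorescence; material: human M5 receptor in CHO-K1 cells; schedule: Post-acetylcholine fluorescence recording 140 s; benchmarks: low control EC20 acetylcholine (0%), high control EC100 acetylcholine (100%); read-out: Max/basal fluorescence ratio as % of EC20–EC100 ACh window; compound: single dose, 3 µM nominal final test concentration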
CHRM4 PAM: CHRM4 positive allosteric modulation. CHO-K1 hM4/Gqi5, Fluo-8 calcium fluorescence, ACh EC20; 0% = ACh EC20, 100% = maximal ACh. activation, % at 3 µM. 360,000 tested, 0.4% active;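 active = activation above its plate's cutoff, the mean activation of sample wells plus 3 SD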
CHRM4 antagonist: antagonists of human muscarinic M4 receptor (CHRM4); 360,000 tested, 0.73% active; inhibition, % at 3 µM; CHO-hM4 cells, ACh EC80, Fluo-8 calcium fluorescence; P08173;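 active = inhibition above its plate's cutoff, the mean inhibition of sample wells plus 3 SD, cut at about 27% in these data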;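 note: 0% = acetylcholine EC80 with DMSO and 100% = DMSO without agonist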
M5 ag: agonists of human muscarinic M5 receptor (CHRM5); CHO-K1 hM5 cells, Fluo-8 calcium fluorescence; 0% DMSO wells, 100% maximal acetylcholine response; activation, % at 3 µM; 360,000 tested, 0.19% active; AID 624037;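 active = activation above the run's mean over test compounds plus 3 SD, cut at about 23% in these data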;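 note: signal is peak over basal fluorescence ratio across the kinetic read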
* = called active by the depositor. Sampled rows, rich in hits. Any-hit rate of the full collection: about 1.9%.

SMILES	CHRM4 agonist	M5 antag	M5 PAM	CHRM4 PAM	CHRM4 antagonist	M5 ag
CCOC(=O)C1CCN(C(=O)COC(=O)/C=C/c2cccc(OC)c2OC)CC1	7	3	1	18	-12	24*
O=S(=O)(Nc1nc2c(s1)CCCC2)c1ccc(F)cc1	1	9	-3	-1	-3	-7
Cc1ccc(CCNS(=O)(=O)c2ccc3c(c2)NC(=O)CCS3)cc1	7	-14	2	5	-8	2
Cc1c(NC(=O)c2cccs2)cccc1-c1nc2ccccc2s1	9	19	2	-1	31*	2
CCOC(=O)CSc1nc2sc3c(c2c(=O)n1-c1ccccc1)CCN(C(C)C)C3	1	-8	3	-1	-13	-3
CN(C(=O)CCN1C(=O)/C(=C/c2ccccc2)SC1=S)C1CCS(=O)(=O)C1 (stereo not drawn)	3	21	30*	0	-5	2
O=C(c1cccnc1)N1CCN(c2ccc(Cl)cc2)CC1	5	-8	8	30*	-7	-1
O=C(CCCOc1ccccc1)Nc1nccs1	1	-1	-2	19	1	1
Cc1cccc(N2C(=O)N3[C@H](c4ccc(F)cc4)[C@@H]4C(=O)N(C5CCCCC5)C(=O)[C@@H]4[C@]3(Cc3ccc(Cl)cc3)C2=O)c1	1	4	13	6	5	0
Cc1ccc(CCNC(=O)CN2CCN(Cc3ccccc3F)C2=O)cc1	2	-2	3	30*	-8	-5
CCCCN(CC(=O)NC1CC1)S(=O)(=O)c1ccc(OCC)cc1	0	3	-2	-6	29*	0
Nc1c(C(=O)CSc2n[nH]c(-c3ccccc3)n2)c(=O)[nH]c(=O)n1C1CC1	2	-1	2	23*	3	5
COc1ccc(OCC(=O)N/N=C/c2ccc(N(C)C)cc2)cc1	1	20	-4	22*	-3	-2
Cc1cc(C)n(-c2cccc(F)n2)n1	0	-1	19*	1	3	4
Cc1cc(C)c2c(n1)sc1c(N3CCN(C)CC3)ncnc12	1	8	-1	25	17	0
S=C(NCc1ccc(Cl)cc1)Nc1ccccc1	11	10	-4	-5	-9	2
Cc1nc(NC(=O)c2ccco2)sc1-c1csc(Nc2ccc(Cl)cc2)n1	1	18	6	5	1	43*
COC(=O)C1=C(C(=O)OC)[N+]2=C3N(C(=O)NC2(C)C)[C@H](CO)C[C@@]32c3ccccc3N(Cc3ccccc3)[C@@H]12	4	13	-2	9	-25	-1
Cc1csc2ncnc(N3CCN(S(=O)(=O)c4cccc(C(F)(F)F)c4)CC3)c12	14	44*	-18	-13	26	1
COC(=O)c1cc2c(ccn2-c2ccc(F)cc2)n1Cc1ccc(OC(C)=O)cc1	1	1	6	29	-9	7
O=C(Nc1ccc2c(c1)[C@@H]1C[C@@H](CC(=O)N3CCOCC3)O[C@@H](CO)[C@@H]1O2)NC1CCCC1	1	-4	3	9	-12	1
Cc1ccc(C)c2[nH]c(=O)c(CN(Cc3ccc4c(c3)OCO4)Cc3nnnn3Cc3ccco3)cc12	11	5	-8	-11	12	3
CC(O)CC(=O)OC[C@]12CC[C@H]3[C@@](C)(CC[C@H]4C(C)(C)CCC[C@]34C)[C@@H]1CC(C1=CC(=O)OC1O)O2 (stereo partly drawn)	3	13	-3	-12	64*	0
COC(=O)c1cccc(N2C(=O)C[C@](Sc3ccc(C)cc3)(C(=O)OC)[C@H]2c2ccccc2)c1	16	5	-16	-12	27*	-1
CCCCn1cnc2c(cnn2-c2ccc(F)cc2)c1=O	1	2	-6	-5	37*	1
C=CCn1cc(C(=O)N2CCN(c3ccccc3)CC2)c(=O)c2cc(S(=O)(=O)N3CCCC3)ccc21	1	-4	1	-1	-1	-6
OC(C#Cc1ccccc1)(c1ccccc1)c1ccccc1	-1	12	-2	-6	8	-1
